The chains are these.
B1: tRNA (parent)
chain: GUUCCGUUGGCGUAAUGGUAACGCGUCUCCCUCCUAAGGAGAAGACUGCGGGUUCGAGUCCCGUACGGAACG

Variants at the floor of the assay were thinned out. Bounds are passed on as bounds.

The variants in the series derive from B1. In words: yeast fitness relative to wild type (ratio to wild type); higher = fitter; tRNA-Arg(CCU), competitive growth, 37 C, YPD. The essentials: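 Variants of the tRNA-Arg(CCU) gene, chemically synthesised with a 3% per-site mutation rate at 69 sites, were placed at the native genomic locus in Saccharomyces cerevisiae. The pooled strains were competed in YPD at 37°C for 24 hours in six parallel replicates. Gene amplicons from the start population and from each end population were read by 100-nucleotide paired-end sequencing. Darwinian fitness relative to wild type came from changes in genotype frequencies; genotypes needed ≥ 100 starting reads, and estimates < 0.5 were set to 0.5.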
With U7C C33U G39C G58A, the yeast fitness was at most 0.5.
As for U7C C31G U32C G48C G50A A65U, the yeast fitness is at most 0.5.
The same measure for U7C C11G C24U G48A C66U A70C: at most 0.5; for U7C G10A C24G: at most 0.5.
On to U7C A36C C61G C66U A69U, for which the yeast fitness is at most 0.5.
Consider U7C C61U A70G, for which the yeast fitness was found to be 0.712.
The figure for U7C C27U A45C is 0.609; for U7A U26C A40G A43U C49A it is 0.622; for U7A U28A C61U U64A it is at most 0.5.
The same measure for U7A U13A C49A: at most 0.5; for U7C G10A C29U C30G C34A: at most 0.5.
The figure for U7A U32G A37U C49U is 0.642; for U7A G51C G56C C61A it is at most 0.5; for U7C C30U G39C U64C it is at most 0.5.
On to U7C G9C U28C G41A, for which the yeast fitness is at most 0.5.
The figure for U7C A21U C22A C49U G50C A69U is at most 0.5.
As to U7C A14G G25A A43G A69C, the yeast fitness was at most 0.5.
On to U7A U8C G23A G56C C66G, for which the yeast fitness came out at 0.677.
The same measure for U7A G18C C27A C31G A43G: at most 0.5; for U7C C66U: 0.921; for U7A U35C G41C A70U: at most 0.5.
In the case of U7C G9A A20U A36G C55G, the yeast fitness was at most 0.5.
In the case of U7C C11G C30G C33A A57C C61A, the yeast fitness was at most 0.5.
The same measure for U7C A21G C33G C60U: at most 0.5.
Regarding U7C C27U A45U G48A C66U, the yeast fitness is at most 0.5.
The same measure for U7C A15C G25A G38A A45G G52A C61G: at most 0.5; for U7C C30G A40C A42G: 0.534.
The figure for U7C A20G C30A is at most 0.5; for U7C C30G U54C C61G it is at most 0.5; for U7C A37G A42C C49G C61U it is 0.504.
In the case of U7C C31U A57U, the yeast fitness stood at 0.539.
The same measure for U7C C27U A36C G56C G68A A70U: at most 0.5; for U7C C29G G44C: 0.567; for U7C C11A C33A A36C G63C C66G: at most 0.5.
As to U7C C11A C30G, the yeast fitness is at most 0.5.
As to U7A U47A A65G, the yeast fitness was 0.523.
The figure for U7C A14U A65C is at most 0.5; for U7C C61G it is 0.634.
The figure for U7C C61U is 0.959; for U7C A20C A69C it is 0.615.
Turning to U7C A21U C55A, the yeast fitness is 0.586.
The figure for U7C C11G U32G C61U is 0.59; for U7A G10A G41C A42U C46A C61G it is 0.561; for U7C C55A G67A it is at most 0.5.
The same measure for U7A G23C C49G C66A: at most 0.5.
The figure for U7C C29U C31A C66G G67U is at most 0.5; for U7C C33G A37U A40C A69U it is 0.533.
U7A G52C: the yeast fitness amounted to 0.55.
In the case of U7C C30U C34A A57U C66A, the yeast fitness stood at 0.555.
The same measure for U7A U8C G9A U32G A42U: 0.561; for U7A G50U: 0.69; for U7A G50C: 0.684.
U7C C30U G39C U54C U64C: the yeast fitness is at most 0.5.
The same measure for U7C A14U G25C G39U C62G A65U: at most 0.5; for U7A G23A C24U U35A C60A A69U: at most 0.5; for U7A G23A C24U U35A C60A A69C: 0.706.
As to U7C C49A G67A, the yeast fitness was at most 0.5.
The same measure for U7A U19A C27A C30U G41C A43U C49A: at most 0.5; for U7A G12A C24U G25C A42U: at most 0.5; for U7C G10A C24G C62A: at most 0.5.
As to U7C A15C A40G A57G, the yeast fitness amounted to 0.649.
Turning to U7A U19A A20C A40G, the yeast fitness is at most 0.5.
In the case of U7C A57G, the yeast fitness was determined as 0.842.
U7C A57C: the yeast fitness was determined as 0.612.
For U7A G17C A37G C49A, the yeast fitness is at most 0.5.
With U7A G10C A40G U53A G63A, the yeast fitness was at most 0.5.
The figure for U7A U8A G10C C27G C34G C55U A57G is at most 0.5; for U7C A57U U64C G67C it is 0.501; for U7C A14G C29U C31U C33U C49U it is at most 0.5.
As for U7C A14G G23A G25A A36U A43U, the yeast fitness was at most 0.5.
For the variant U7C C29G G39A, the yeast fitness was at most 0.5.
The figure for U7C C29G G58C G67C is at most 0.5.
For the variant U7A U19A C29A, the yeast fitness was at most 0.5.
The figure for U7C C31A U35G A42G is 0.591; for U7A U16C G17A C29U C31A U35C C66G G67U it is at most 0.5; for U7C A15U C49U C62U it is 0.673.
The figure for U7A G39C A45G is at most 0.5.
The figure for U7C C30G A40U A70U is at most 0.5; for U7A U16C C29U C31A C66G G67U it is at most 0.5.
Consider U7A U47C, for which the yeast fitness was determined as 0.785.
The figure for U7C C29U U47A C62G is at most 0.5; for U7A G23A C60A it is at most 0.5; for U7A G41C it is 0.684.
The same measure for U7A G67C: 0.669; for U7A G67A: 0.781; for U7A U8G C30G A70U: 0.518.
For the variant U7A U19A C49U G56C G63C, the yeast fitness is at most 0.5.
U7C C34G A45G C60U A69U: the yeast fitness is at most 0.5.
Consider U7C C62A, for which the yeast fitness was 0.786.
The figure for U7C C29G C49U U64A G68A is at most 0.5; for U7C G10C C46U it is 0.523.
Regarding U7A G44C C49U C61A C62U C66U, the yeast fitness was at most 0.5.
In the case of U7C C30A A42C C60U A69G, the yeast fitness was at most 0.5.
Turning to U7C C33U G63A, the yeast fitness is 0.54.
The figure for U7C C49A is 0.732; for U7C C49G it is 0.774.
The same measure for U7C C27G C33G G44A C61G: at most 0.5.
For the variant U7A G38C A70G, the yeast fitness is at most 0.5.
For the variant U7A G23A C30U C33A G41C A42U, the yeast fitness was at most 0.5.
The figure for U7A U32A A42U C60A is 0.619; for U7A U8A U35C C62A it is 0.537; for U7C A36G A45U it is 0.569.
The figure for U7A U28G C30A G52A A69U is 0.607; for U7C A43U it is 0.949; for U7C A43C it is 0.88.
For U7C A43G, the yeast fitness turned out to be 0.841.
With U7A U16C G17A C29U C31A, the yeast fitness is at most 0.5.
The figure for U7A U16C G17A C29U C31A C66G G67U is at most 0.5; for U7A G18A A36C U47A G68A it is 0.508.
Turning to U7A U19G G58A A69C, the yeast fitness was 0.527.
The figure for U7A G23A C29A C55A is at most 0.5; for U7A U53C it is 0.604; for U7C A37G it is 0.666.
In the case of U7C A37C, the yeast fitness came to 0.862.
The same measure for U7A G48A U59C C61A G63A: at most 0.5.
The figure for U7C C22U C49U C55A is at most 0.5; for U7A G23A it is 0.722; for U7A G23C it is 0.519.
The figure for U7C A14G G17A A69U A70U is 0.594; for U7A G18U C31U C49G it is at most 0.5; for U7C A70G it is 0.879.
In the case of U7A G58C, the yeast fitness worked out at 0.918.
On to U7C C31U A43G U59A, for which the yeast fitness stood at 0.505.
As to U7A G39C C46G C49U C62U, the yeast fitness was at most 0.5.
For U7C C29G G44C C60U, the yeast fitness was at most 0.5.
The figure for U7C A15U G39A is 0.623; for U7C A20G C31U A43G U59A it is at most 0.5.
For the variant U7C C30U G44A G56A, the yeast fitness was found to be 0.522.
Turning to U7A U54C, the yeast fitness stood at 0.734.
The same measure for U7A U64A: 0.837.
As to U7C A15C A40G U53G, the yeast fitness was at most 0.5.
The figure for U7C C27A C66A is at most 0.5; for U7C C34A U59A it is at most 0.5.
For the variant U7C C46U, the yeast fitness came to 0.884.
Regarding U7C C46G, the yeast fitness was 0.943.
For U7C A40G, the yeast fitness came to 0.822.
On to U7C A40U, for which the yeast fitness stood at 0.793.
With U7C C11G C24U G48A A57G C66U A70C, the yeast fitness is at most 0.5.
The same measure for U7C A15G C61G C66U A69U: at most 0.5; for U7A G10C C22U C27G G50U C66U: at most 0.5.
The same measure for U7A G12A C34G C62U G68C: at most 0.5; for U7C C11U C31U C33G C49A G51A: at most 0.5; for U7C C24U A42G U54A C55G: at most 0.5.
U7A G10C A57U: the yeast fitness is at most 0.5.
On to U7A U8A U35C, for which the yeast fitness was 0.601.
The same measure for U7C C11U: 0.886; for U7A G17A U32C: at most 0.5; for U7A G23C C34G U35G A40U A70C: at most 0.5.
The same measure for U7C A20G A69C: 0.594; for U7A U19A: 0.752; for U7A U28C C62G: at most 0.5.
The figure for U7C C31G G38C A43U C62G is at most 0.5; for U7C C34U A70G it is at most 0.5; for U7A U8A G25A C62G it is at most 0.5.
As to U7A G41C G63C A65U, the yeast fitness was at most 0.5.
The figure for U7A G12C A14G A21C C24U G38A U54C C66A is at most 0.5.
As to U7A G48A, the yeast fitness amounted to 0.99.
U7C C62G A69U: the yeast fitness was 0.565.
The same measure for U7A G23A C62U: at most 0.5; for U7C C30U C34A G52C: at most 0.5.
The same measure for U7C C33G A36G C49A G68C: at most 0.5.
The figure for U7C A42U is 0.728; for U7A U8A G10C C27G C34G C55U it is 0.527; for U7A G56C C66U it is at most 0.5.
Turning to U7A G17C C24G C29A, the yeast fitness was at most 0.5.
Regarding U7C G9C G41A, the yeast fitness was at most 0.5.
For U7C C24U, the yeast fitness was determined as 0.855.

The record behind these values is the RNAGym collection of RNA variant scans (doi:10.1126/science.aae0568).
